In ChEMBL document CHEMBL1127645, “Synthesis, structure-activity relationships, and pharmacological evaluation of a series of fluorinated 3-benzyl-5-indolecarboxamides: identification of 4-[[5-[((2R)-2-methyl-4,4,4-trifluorobutyl)carbamoyl]-1-methyl indol- 3-yl]methyl]-3-methoxy-N-[(2-methylphenyl)sulfonyl]benzamide, a potent, …” (J Med Chem, 1994):

What was measured:
[1] = molecular target: T1, Cysteinyl leukotriene receptor 1 (Cavia porcellus) (UniProt Q2NNR5); experiment: Effective dose for the inhibition of percent protection from LTD4-induced dyspnea in a conscious guinea pig administered through oral route; assay type: functional
T1 sequence (whole entry): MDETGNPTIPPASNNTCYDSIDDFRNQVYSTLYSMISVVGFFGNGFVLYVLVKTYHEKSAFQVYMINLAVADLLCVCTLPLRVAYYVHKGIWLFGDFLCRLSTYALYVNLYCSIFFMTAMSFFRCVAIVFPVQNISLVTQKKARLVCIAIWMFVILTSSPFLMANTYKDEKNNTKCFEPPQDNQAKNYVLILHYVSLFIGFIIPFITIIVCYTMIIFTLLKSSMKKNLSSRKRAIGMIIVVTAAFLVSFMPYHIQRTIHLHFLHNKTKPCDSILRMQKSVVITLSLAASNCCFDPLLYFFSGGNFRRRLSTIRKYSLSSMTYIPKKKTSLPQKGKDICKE
How it was run: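 Conscious guinea pig dyspnea model with LTD4 challenge; percent protection from dyspnea plotted against dose (oral or intravenous). ED50 obtained by regression using at least three doses from the linear portion of the dose-response curve; SEM for percent protection was generally ≤25% at each dose.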

[2] = molecular target: T1, Cysteinyl leukotriene receptor 1 (Cavia porcellus); experiment: Binding constant in guinea pig tracheal spirals with LTE4; assay type: tissue-based; conditions: Trachea
How it was run: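 Guinea pig tracheal spirals contracted with LTE4 as agonist. Antagonist KB derived from concentration-response curves and reported as -log(KB) (pKB); n = number of concentration-response curves.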

[3] = molecular target: T2, Cysteinyl leukotriene receptor 1 (Cavia porcellus, UniProt Q2NNR5); experiment: Inhibition constant for displacement of [3H]LTD4 on guinea pig lung parenchymal membranes; assay type: tissue-based, Lung parenchyma
T2 sequence (Q2NNR5 whole entry): T1 sequence (whole entry)
How it was run: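 Guinea pig lung parenchymal membranes; competitive displacement of [3H]LTD4. Ki taken as mean of two experiments, each run in duplicate on separate membrane batches.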

[4] = Partition coefficient (logP); conditions: octanol/water
Cavia porcellus [5] = experiment: ED50 (p.o.) / ED50 (i.v.) ratio of the compound; assay type: functional
How it was run: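 Ratio of oral ED50 to intravenous ED50 from the conscious guinea pig LTD4-induced dyspnea model, used as an index of oral bioavailability.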

[6] = tested on: Cysteinyl leukotriene receptor (Cavia porcellus); experiment: Inhibition of percent protection from LTD4-induced dyspnea in a conscious guinea pig administered intravenously
Cavia porcellus [7] = experiment: Inhibition of protection from LTD4-induced dyspnea in a conscious guinea pig administered through oral route at a dose of 3 umol/kg; assay type: functional

CCC(CNC(=O)c1ccc2c(c1)c(Cc1ccc(C(=O)NS(=O)(=O)c3ccccc3Br)cc1OC)cn2C)CC(F)(F)F (stereo not drawn) showed an ED50 [1] of 2.5 µmol/kg, a pKB [2] of 9.3 and a Ki [3] of 2.4 nM.

In the case of COc1cc(C(=O)NS(=O)(=O)c2ccccc2Cl)ccc1Cn1cc(C)c2ccc(C(=O)NCC(C)CC(F)(F)F)cc21 (stereo not drawn), the Ki [3] is reported as 4.9 nM.

Compound CCC(CNC(=O)c1ccc2c(c1)c(Cc1ccc(C(=O)NS(=O)(=O)c3ccccc3C)cc1OC)cn2CC)C(F)(F)F (stereo not drawn) has a pKB [2] of 9 and a Ki [3] of 5.3 nM.

In the case of CCC(C)CNC(=O)c1ccc2c(c1)c(Cc1ccc(C(=O)NS(=O)(=O)c3ccccc3C)cc1OC)cn2C (stereo not drawn), the logP [4] is reported as 5.85, the ED50 [1] is reported as 20 µmol/kg and the Ratio (Cavia porcellus [5]) is reported as 14. The pKB [2] was 8.7, the Ki [3] was 5.2 nM and the ED50 [6] was 1.39 µmol/kg.

Compound COc1cc(C(=O)NS(=O)(=O)c2ccccc2C)ccc1Cc1cn(C)c2ccc(C(=O)NCCC(C)C(F)(F)F)cc12 (stereo not drawn) has a logP [4] of 6.3 and a Ki [3] of 7.3 nM.

CCC(CNC(=O)c1ccc2c(c1)c(Cc1ccc(C(=O)O)cc1OC)cn2C)CC(F)(F)F (stereo not drawn) showed a logP [4] of 5.53.

With COc1cc(C(=O)NS(=O)(=O)c2ccccc2Cl)ccc1Cc1cn(C)c2ccc(C(=O)NCC(C)CC(F)(F)F)cc12 (stereo not drawn) the ED50 [1] was 2.5 µmol/kg, the Ratio (Cavia porcellus [5]) was 110 and the pKB [2] was 9.7. For the same compound, the Ki [3] was 0.57 nM and the ED50 [6] was 0.024 µmol/kg.

In the case of COc1cc(C(=O)NS(=O)(=O)c2ccccc2C)ccc1Cc1cn(C)c2ccc(C(=O)NCC3CCCC3)cc12, the ED50 [1] is reported as 19.2 µmol/kg, the Ratio (Cavia porcellus [5]) is reported as 28 and the pKB [2] is reported as 8.4. It also gave a Ki [3] of 3.2 nM and an ED50 [6] of 0.69 µmol/kg.

COc1cc(C(=O)NS(=O)(=O)c2ccccc2C)ccc1Cc1cn(C)c2ccc(C(=O)NCC3CC(F)(F)C(F)(F)C3)cc12 showed an inhibition in vivo at 3 µmol/kg (Cavia porcellus [7]) of 11%, a pKB [2] of 8.6 and a Ki [3] of 1.3 nM.

Compound COc1cc(C(=O)NS(=O)(=O)c2ccccc2C)ccc1Cn1cc(C)c2ccc(C(=O)NCC(C)CC(F)(F)F)cc21 (stereo not drawn) has an ED50 [1] of 2.29 µmol/kg, a pKB [2] of 9.6 and a Ki [3] of 0.44 nM.

Compound CCC(C)CNC(=O)c1ccc2c(c1)c(Cc1ccc(C(=O)O)cc1OC)cn2C (stereo not drawn) has a logP [4] of 4.86.

COc1cc(C(=O)NS(=O)(=O)c2ccccc2C)ccc1Cc1cn(C)c2ccc(C(=O)NCCCC(F)(F)F)cc12 showed a pKB [2] of 8.7 and a Ki [3] of 7.5 nM.

CCn1cc(Cc2ccc(C(=O)NS(=O)(=O)c3ccccc3C)cc2OC)c2cc(C(=O)NCC(C)CC(F)(F)F)ccc21 (stereo not drawn) gave an ED50 [1] of 1.42 µmol/kg, a Ratio (Cavia porcellus [5]) of 129 and a pKB [2] of 10.1. The Ki [3] was 0.38 nM and the ED50 [6] was 0.011 µmol/kg.

In the case of COc1cc(C(=O)NS(=O)(=O)c2ccccc2C)ccc1Cc1cn(C)c2ccc(C(=O)NCC(C)C(F)(F)F)cc12 (stereo not drawn), the logP [4] is reported as 5.89 and the Ki [3] is reported as 12 nM.

With COc1cc(C(=O)O)ccc1Cc1cn(C)c2ccc(C(=O)NCC(C)CC(F)(F)F)cc12 (stereo not drawn) the logP [4] was 5.12.

COc1cc(C(=O)NS(=O)(=O)c2ccccc2C)ccc1Cc1cn(C)c2ccc(C(=O)NC/C(C)=C\C(F)(F)F)cc12 showed a Ki [3] of 2.1 nM.
